# Assays:
# MCF7 = assay: Growth inhibition of human MCF7 cells assessed as cell growth at 10^-5 M after 48 hrs by sulforhodamine B assay relative to control; assay type: functional; conditions: MCF7, 48 h, read-out: Activity
# Summary of the method: (§1)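 NCI primary screen, one-dose format across about 60 human tumour cell lines. Single addition at 10^-5 M with 48 h incubation; SRB protein-binding dye end point read spectrophotometrically. Reported as percent growth of treated cells versus untreated controls.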
# [1] = Growth inhibition of human UO31 cells assessed as cell growth at 10^-5 M after 48 hrs by sulforhodamine B assay relative to control; assay type: functional; conditions: UO-31, 48 h, read-out: Activity
# Summary of the method: (§2)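 NCI primary screen across about 60 human tumour cell lines. Single dose of 10^-5 M, cultures incubated 48 h, end point by sulforhodamine B protein staining read spectrophotometrically. Results are given as percent growth of treated cells relative to untreated control cells.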
# CAKI-1 = assay: Growth inhibition of human CAKI-1 cells assessed as cell growth at 10^-5 M after 48 hrs by sulforhodamine B assay relative to control; assay type: functional; conditions: CAKI-1, 48 h, read-out: Activity
# Summary of the method: (§3)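 NCI ~60 human tumour cell line screen. Single concentration of 10^-5 M added to cultures for 48 h. End point by sulforhodamine B protein staining read spectrophotometrically. Percent growth relative to untreated control cells.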
# A498 [2] = assay: Growth inhibition of human A498 cells assessed as cell growth at 10^-5 M after 48 hrs by sulforhodamine B assay relative to control; assay type: functional; conditions: A498, 48 h, read-out: Activity; summary of the method: as §3
# OVCAR-8 = assay: Growth inhibition of human OVCAR8 cells assessed as cell growth at 10^-5 M after 48 hrs by sulforhodamine B assay relative to control; assay type: functional; conditions: OVCAR-8, 48 h, read-out: Activity; summary of the method: as §1
# [3] = Growth inhibition of human OVCAR4 cells assessed as cell growth at 10^-5 M after 48 hrs by sulforhodamine B assay relative to control; assay type: functional; conditions: OVCAR-4, 48 h, read-out: Activity; summary of the method: as §1
# OVCAR-3 = assay: Growth inhibition of human OVCAR3 cells assessed as cell growth at 10^-5 M after 48 hrs by sulforhodamine B assay relative to control; assay type: functional; conditions: OVCAR-3, 48 h, read-out: Activity; summary of the method: as §1
# M14 = assay: Growth inhibition of human M14 cells assessed as cell growth at 10^-5 M after 48 hrs by sulforhodamine B assay relative to control; assay type: functional; conditions: M14, 48 h, read-out: Activity; summary of the method: as §1
# Malme-3M = assay: Growth inhibition of human MALME-3M cells assessed as cell growth at 10^-5 M after 48 hrs by sulforhodamine B assay relative to control; assay type: functional; conditions: read-out: Activity; summary of the method: as §1
# SNB-19 = assay: Growth inhibition of human SNB19 cells assessed as cell growth at 10^-5 M after 48 hrs by sulforhodamine B assay relative to control; assay type: functional; conditions: SNB-19, 48 h, read-out: Activity; summary of the method: as §2
# [4] = Growth inhibition of human SF539 cells assessed as cell growth at 10^-5 M after 48 hrs by sulforhodamine B assay relative to control; assay type: functional; conditions: SF-539, 48 h, read-out: Activity; summary of the method: as §1
# SF-295 = assay: Growth inhibition of human SF295 cells assessed as cell growth at 10^-5 M after 48 hrs by sulforhodamine B assay relative to control; assay type: functional; conditions: SF-295, 48 h, read-out: Activity; summary of the method: as §1
# SF-268 = assay: Growth inhibition of human SF268 cells assessed as cell growth at 10^-5 M after 48 hrs by sulforhodamine B assay relative to control; assay type: functional; conditions: SF-268, 48 h, read-out: Activity; summary of the method: as §1
# SW-620 = assay: Growth inhibition of human SW620 cells assessed as cell growth at 10^-5 M after 48 hrs by sulforhodamine B assay relative to control; assay type: functional; conditions: SW-620, 48 h, read-out: Activity; summary of the method: as §2
# HT-29 = assay: Growth inhibition of human HT-29 cells assessed as cell growth at 10^-5 M after 48 hrs by sulforhodamine B assay relative to control; assay type: functional; conditions: HT-29, 48 h, read-out: Activity; summary of the method: as §3
# HCT-15 = assay: Growth inhibition of human HCT15 cells assessed as cell growth at 10^-5 M after 48 hrs by sulforhodamine B assay relative to control; assay type: functional; conditions: HCT-15, 48 h, read-out: Activity; summary of the method: as §3
# NCI-H322M = assay: Growth inhibition of human NCI-H322M cells assessed as cell growth at 10^-5 M after 48 hrs by sulforhodamine B assay relative to control; assay type: functional; conditions: read-out: Activity; summary of the method: as §1
# [5] = Induction of nitric oxide release in phosphate buffer at 10^-4 M at pH 7.4 after 1 hr by Griess colorimetric method in presence of N-acetylcysteine; assay type: physicochemical; conditions: pH 7.4, 1 h, 100 µM
# Summary of the method: (§4)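 Final drug concentration 10^-4 M, added from DMF into 1:1 50 mM phosphate buffer (pH 7.4)/MeOH containing 5 × 10^-4 M N-acetylcysteine, at 37 °C. Nitrite read with Griess reagent after 10 min at room temperature, absorbance at 546 nm. Calibration with sodium nitrite standards (10–80 nmol/ml). Reported as mol NO per mol, n = 4 reaction mixtures.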
# [6] = Induction of nitric oxide release in phosphate buffer at 10^-4 M at pH 7.4 after 4 hrs by Griess colorimetric method in presence of N-acetylcysteine; assay type: physicochemical; conditions: pH 7.4, 4 h, 100 µM; summary of the method: as §4
# Rattus norvegicus [7] = assay: Antiinflammatory activity in albino rat assessed as inhibition of carrageenan-induced paw edema at 0.28 mmol/kg, po administered 30 mins prior to carrageenan-challenge measured after 2 hrs relative to control; assay type: functional
# Summary of the method: (§5)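 Male albino rats in groups of four were fasted 24 h with water allowed. Dosing was oral at 0.28 mmol/kg, suspended in 0.5% w/v CMC; controls got CMC alone. After 30 min, 0.1 ml of 1% carrageenan in saline went subplantar into the right hind paw and saline into the left. Paw thickness was read by caliper before and at 1–5 h. % inhibition = [(VR−VL)control−(VR−VL)treated]/(VR−VL)control ×100. Mean ± SEM, n = 4, one-way ANOVA vs control.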
# Rattus norvegicus [8] = assay: Antiinflammatory activity in albino rat assessed as inhibition of carrageenan-induced paw edema at 0.28 mmol/kg, po administered 30 mins prior to carrageenan-challenge measured after 5 hrs relative to control; assay type: functional; summary of the method: as §5
# K562 = assay: Growth inhibition of human K562 cells assessed as cell growth at 10^-5 M after 48 hrs by sulforhodamine B assay relative to control; assay type: functional; conditions: K562, 48 h, read-out: Activity; summary of the method: as §3
# NCI-H23 = assay: Growth inhibition of human NCI-H23 cells assessed as cell growth at 10^-5 M after 48 hrs by sulforhodamine B assay relative to control; assay type: functional; conditions: NCI-H23, 48 h, read-out: Activity; summary of the method: as §1
# RPMI-8226 = assay: Growth inhibition of human RPMI8226 cells assessed as cell growth at 10^-5 M after 48 hrs by sulforhodamine B assay relative to control; assay type: functional; conditions: RPMI-8226, 48 h, read-out: Activity; summary of the method: as §1
# A498 [9] = assay: Growth inhibition of human A498 cells after 48 hrs by sulforhodamine B assay; assay type: functional; conditions: A498, 48 h
# Summary of the method: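 NCI full ~60 cell line panel. Five 10-fold concentrations from 10^-4 to 10^-8 M, 48 h continuous exposure, SRB protein read-out. Time-zero, control and treated absorbances give percentage growth. GI50 is the concentration where [(Ti−Tz)/(C−Tz)]×100 = 50; TGI is where Ti = Tz; LC50 is where [(Ti−Tz)/Tz]×100 = −50.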
Structure (SMILES),growth at 10 µM (MCF7),growth at 10 µM [1],growth at 10 µM (CAKI-1),growth at 10 µM (A498 [2]),growth at 10 µM (OVCAR-8),growth at 10 µM [3],growth at 10 µM (OVCAR-3),growth at 10 µM (M14),growth at 10 µM (Malme-3M),growth at 10 µM (SNB-19),growth at 10 µM [4],growth at 10 µM (SF-295),growth at 10 µM (SF-268),growth at 10 µM (SW-620),growth at 10 µM (HT-29),growth at 10 µM (HCT-15),growth at 10 µM (NCI-H322M),Activity [5],Activity [6],inhibition in vivo at 280 µmol/kg (Rattus norvegicus [7]),other results
C/C(=N\O)c1ccc(NC(=O)CSc2nnc(-c3ccccc3)n2-c2ccccc2)cc1,62.5%,90.6%,99.9%,63.7%,90.8%,86.2%,87.3%,100%,91.8%,45.8%,97.2%,52.6%,92.2%,99.8%,73.3%,84%,66.7%,0.11 mol/mol,0.23 mol/mol,52%,inhibition in vivo at 280 µmol/kg (Rattus norvegicus [8]): 66%; growth at 10 µM (K562): 95.8%; growth at 10 µM (NCI-H23): 76.6%; growth at 10 µM (RPMI-8226): 91.2%
COc1ccc(-c2nnc(SCC(=O)Nc3ccc(/C(C)=N/O)cc3)n2-c2ccccc2)cc1OC,69.2%,104%,87.4%,91.8%,42.8%,103%,82%,89.9%,61.8%,75.8%,43%,39.1%,30.6%,115%,91.2%,98.6%,75.7%,0.15 mol/mol,0.39 mol/mol,63%,inhibition in vivo at 280 µmol/kg (Rattus norvegicus [8]): 76%; growth at 10 µM (K562): 105%; growth at 10 µM (NCI-H23): 68.8%; growth at 10 µM (RPMI-8226): 91.6%; GI50 (A498 [9]): 2.72 µM; TGI (A498 [9]): 46.1 µM; CC50 (A498 [9]; read-out: LC50 (the source's name)): > 100 µM

# Reference: ChEMBL document CHEMBL3102806, “1,2,4-Triazole/oxime hybrids as new strategy for nitric oxide donors: Synthesis, anti-inflammatory, ulceroginicity and antiproliferative activities” (Eur J Med Chem, 2014)
